# Source: ChEMBL document CHEMBL4261485, “Towards the rational design of novel drugs based on solubility, partitioning/distribution, biomimetic permeability and biological activity exemplified by 1,2,4-thiadiazole derivatives” (Medchemcomm, 2017)
# What was measured:
# [1] = 1-octanol/buffer distribution co-efficient, log D of compound at pH 7.4 at 298 K after 24 hrs by shake flask method; type: physicochemical
# In short: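 Shake flask. Buffer (pH 7.4) and 1-octanol were pre-saturated by vigorous mixing for 24 h at 298 K (±0.1 K) and then allowed to separate. Compound was dissolved in the buffer-saturated octanol as stock, then mixed with the octanol-saturated buffer for 24 h at 298 K. Both phases were quantified by UV spectrophotometry against calibration curves. D = Coct/Cbuf.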
# [2] = 1-octanol/buffer partition co-efficient of compound in neutral form at pH 7.4 at 298 K after 24 hrs by shake flask method; type: physicochemical; conditions: pH 7.4, 24 h
# [3] = 1-hexane/buffer partition co-efficient of compound in neutral form at pH 7.4 at 298 K after 24 hrs by shake flask method; type: physicochemical; conditions: pH 7.4, 24 h
# [4] = species: Rattus norvegicus; assay: Modulation of glutamate receptor in synaptosomes of rat brain cortex assessed as change in glutamate-induced 45Ca2+ uptake (K43/21) after 5 mins by liquid scintillation counting method; type: subcellular; design: concentration or dose not given beside the values
# In short: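 Cortical synaptosomes (P2 fraction) from 9–10-day-old rats suspended in HEPES buffer pH 7.4 (NaCl, KCl, glucose; protein 1.5–2 mg mL−1), final Ca2+ 1.25 mM. 45Ca2+ uptake stimulated with 200 μM glutamate, 5 min at […]; stopped by GF/B filtration and three cold-buffer washes; beta counting. Uptake = stimulated minus unstimulated label, % of control; triplicate.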
# [5] = Permeability of compound at 5 mM using lipid layer at pH 7.4 at 298 K by spectrophotometric method; type: ADME; conditions: not told
# [6] = Apparent permeability of compound at 5 mM using permeapad barrier at pH 7.4 at 298 K by spectrophotometric method; type: ADME; conditions: not told
# In short: (§1)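 Franz diffusion cell at 298 K (±0.1 K). The donor (lower) chamber held 8 ml of drug solution, approximately 5 mM, in phosphate buffer saline (74 mM phosphate, pH 7.3–7.4, 280–290 mOsm with NaCl). The acceptor chamber held 1.5 ml buffer. Barrier was Permeapad or the support layer alone, without phospholipids. Cumulative permeated moles per barrier area were plotted against time in seconds. Replicates were at least triplicate, and Papp is the mean of the replicates.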
# [7] = Permeability of compound at 5 mM using support layer at pH 7.4 at 298 K by spectrophotometric method; type: ADME; conditions: not told; in short: as §1
# [8] = Thermodynamic solubility of compound in buffer at 298 +/- 0.1 K after 24 hrs by shake flask method; type: physicochemical; conditions: read-out: Therm_solubility
# In short: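 Shake flask at 298 K (±0.1 K). Phosphate buffer pH 7.4 (I = 0.15 mol L−1) was stirred with solid for 24 h, an equilibration time chosen from kinetic plateau experiments. Aliquot was centrifuged 5 min at 298 K, then isothermally filtered (0.45 μm) and diluted. Concentration was read by UV spectrophotometry (200–400 nm). Value is the mean of at least three replicates.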
# [9] = 1-hexane/buffer distribution co-efficient, log D of compound at pH 7.4 at 298 K after 24 hrs by shake flask method; type: physicochemical; conditions: pH 7.4, 24 h
SMILES,logD at 24 h [1],K [2],K [3],Activity [4] [%],Papp at 5000 µM [5] [×10⁻⁶ cm/s],Papp at 5000 µM [6] [×10⁻⁶ cm/s],Papp at 5000 µM [7] [×10⁻⁶ cm/s],solubility thermodynamic at 24 h [8] [mM],logD [9]
Cc1ccc(Cl)cc1Nc1nc(CC(C)NC2CC(C)(C)NC(C)(C)C2)ns1 (configuration not stated),0.839,4.56 ×10⁴ No_unit,112.8,177,26.9,14.4,30.8,4.86,
CC(O)Cc1nsc(Nc2ccc(Cl)c(Cl)c2)n1 (configuration not stated),2.79,610,0.17,51,,,,,
CC(Cc1nsc(Nc2ccc(Cl)c(Cl)c2)n1)NC1CC(C)(C)NC(C)(C)C1 (configuration not stated),1.1,,72.3,305,26.1,9.8,15.7,7.45,
Cc1ccc(Cl)cc1Nc1nc(CC(C)O)ns1 (configuration not stated),3.02,,0.56,88,,,,0.445,
CC(Cc1nsc(Nc2ccc(F)c(Cl)c2)n1)NC1CC(C)(C)NC(C)(C)C1 (configuration not stated),0.699,3.25 ×10⁴ No_unit,42,189,30.9,13.9,25.4,9.24,
CC(O)Cc1nsc(Nc2ccc(Cl)cc2)n1 (configuration not stated),2.58,380,0.46,89,,,,0.484,
CC(Cc1nsc(Nc2ccc(Br)cc2)n1)NC1CC(C)(C)NC(C)(C)C1 (configuration not stated),0.31,1.36 ×10⁴ No_unit,85,82,9.5,6.5,25.8,3.49,
CC(O)Cc1nsc(Nc2ccc(F)cc2)n1 (configuration not stated),2.5,316,0.32,88,,,,3.4,
COc1ccc(Nc2nc(CC(C)O)ns2)cc1 (configuration not stated),2.31,205,0.58,108,,,,3.04,
CC(Cc1nsc(NC2CC2)n1)NC1CC(C)(C)NC(C)(C)C1 (configuration not stated),0.0828,3.19 ×10³ No_unit,655.5,86,6.8,5.4,27.6,310,
Cc1ccc(Nc2nc(CC(C)NC3CC(C)(C)NC(C)(C)C3)ns2)cc1 (configuration not stated),0.82,4.44 ×10⁴ No_unit,89.3,128,22.8,12.2,26.3,8.37,
CC(Cc1nsc(Nc2ccc(F)cc2)n1)NC1CC(C)(C)NC(C)(C)C1 (configuration not stated),0.881,5.06 ×10⁴ No_unit,158,112,18.6,8.7,16.3,18.2,
CC(Cc1nsc(Nc2ccc(Cl)cc2)n1)NC1CC(C)(C)NC(C)(C)C1 (configuration not stated),0.262,1.22 ×10⁴ No_unit,73,172,14.1,8.6,21.9,3.72,
Cc1cc(Nc2nc(CC(C)NC3CC(C)(C)NC(C)(C)C3)ns2)no1 (configuration not stated),-0.426,,258.6,108,3.7,3.4,31.7,14.1,
Cc1ccc(Nc2nc(CC(C)O)ns2)cc1Cl (configuration not stated),3.02,1.038 ×10³ No_unit,1.68,87,,,,0.483,
Cc1ccc(Nc2nc(CC(C)NC3CC(C)(C)NC(C)(C)C3)ns2)cc1Cl (configuration not stated),1.04,7.31 ×10⁴ No_unit,20.6,214,39.5,13.5,20.6,5.57,0.0031
CSc1cccc(Nc2nc(CC(C)O)ns2)c1 (configuration not stated),1.97,94,0.48,86.7,,,,,
Cc1ccc(Nc2nc(CC(C)O)ns2)cc1 (configuration not stated),2.65,445,0.31,85,,,,2.19,
Cc1cc(Nc2nc(CC(C)O)ns2)no1 (configuration not stated),1.65,45,0.18,109,,,,,
CSc1cccc(Nc2nc(CC(C)NC3CC(C)(C)NC(C)(C)C3)ns2)c1 (configuration not stated),0.643,2.92 ×10⁴ No_unit,92.9,117,18.2,10.1,22.8,12,
CC(O)Cc1nsc(Nc2ccc(F)c(Cl)c2)n1 (configuration not stated),2.35,226,0.16,75,,,,,
